Screening results from PubChem.
SIAE inh: human SIAE inhibitors, primary screen, biochemical, fluorescence polarization, FP-Rh probe, 1536-well HTS; Sialate O-acetylesterase (Homo sapiens), Q9HAT2; SIAE FP-Rh probe binding; inhibition, % at 9.66 µM; 370,000 compounds, 0.69% hits; AID 1053197, 2014;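 active means inhibition above a cutoff: mean of compounds within the control limits plus 3 SD of those, cut at about 17% in these data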;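 further: 0% = plate median of compound wells and 100% = probe without SIAE protein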
PME-1 inh: PME-1 inhibitors via competitive probe labeling, primary screen, biochemical, fluorescence polarization, FP-Rh probe, HTS; Protein phosphatase methylesterase 1 (Homo sapiens), Q9Y570; recombinant PME-1; inhibition, % at 5.9 µM; 320,000 compounds, 0.53% hits;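 active means inhibition above the campaign mean of all compounds plus 3 SD, cut at about 26% in these data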;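 further: competitive labeling of PME-1 active site by serine hydrolase directed probe; 0% = PME-1 with DMSO and 100% = wells lacking PME-1 enzyme; inhibitors block probe labeling so polarization falls and inhibition rises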
TCR-CD3 inh: inhibitors of human TCR-CD3 interaction, primary screen, biochemical, fluorescence, TAMRA-labeled TCR probe; 360,000 compounds, 0.37% hits; inhibition, % at 9.4 µM; in the data active means inhibition above about 19%;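 further: recombinant mutant TCR 2C K166C tagged with TAMRA read by polarization; 0% = receptor in buffer alone and 100% = receptor with positive control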
ABHD4 inh: ABHD4 inhibitors, primary screen, biochemical, fluorescence polarization, mouse. purified mABHD4, FP-Rh probe fluorescence polarization. inhibition, % at 8.92 µM. AID 720543, 2013. (Lyso)-N-acylphosphatidylethanolamine lipase (Mus musculus), Q8VD66. 370,000 compounds, 0.54% hits;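 active means inhibition exceeding the mean over every tested compound plus 3 SD, cut at about 30% in these data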;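 further: 0% = plate median of compound wells and 100% = S159A mutant with DMSO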
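Assay system: wild-type mouse ABHD4 protein; compound: single nominal dose of 8.92 µM, 0.89% DMSO final; schedule: 45 min + 60 min at 25 °C; measured by: FP readout, ex 525 nm / em 598 nm; evaluation: % inhibition of FP-Rh probe binding versus controls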
Fam108B inh: mouse Fam108B serine hydrolase inhibitors, primary screen, counter-screen for RBBP9 inhibitor project, biochemical, fluorescence polarization | recombinant Fam108B, FP-Rh probe fluorescence polarization | inhibition, % at 9.51 µM | 300,000 compounds, 0.33% hits | AID 1947, 2009;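 active means inhibition above the screen mean inhibition plus 3 SD, computed separately per campaign, cut at about 18% in these data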;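 further: inhibitors lower polarization as less probe binds the enzyme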
HTRA1 inhibitor: HTRA1 serine protease inhibitors, primary screen, biochemical, fluorescence polarization, HTS; Q92743; AID 504803, 2011; recombinant HTRA1, FP-rhodamine activity-based probe; 340,000 compounds, 0.5% hits; inhibition, % at 5.96 µM; in the data active means inhibition above about 36%;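 further: 0% = enzyme with DMSO and 100% = wells lacking enzyme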
Target sequence (Q92743 whole entry, looked up): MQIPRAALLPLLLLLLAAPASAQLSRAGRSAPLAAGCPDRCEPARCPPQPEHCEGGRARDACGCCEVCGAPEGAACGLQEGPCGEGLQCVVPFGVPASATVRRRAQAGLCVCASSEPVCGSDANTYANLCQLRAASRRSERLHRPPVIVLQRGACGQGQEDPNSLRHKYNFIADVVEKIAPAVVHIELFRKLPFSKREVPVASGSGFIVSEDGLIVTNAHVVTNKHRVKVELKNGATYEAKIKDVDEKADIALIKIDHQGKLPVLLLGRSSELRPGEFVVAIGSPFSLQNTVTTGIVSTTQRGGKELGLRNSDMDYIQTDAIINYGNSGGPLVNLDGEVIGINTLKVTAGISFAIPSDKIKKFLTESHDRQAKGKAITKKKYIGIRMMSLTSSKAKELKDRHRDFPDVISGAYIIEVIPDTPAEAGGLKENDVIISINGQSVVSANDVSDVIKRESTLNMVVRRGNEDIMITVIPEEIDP
ABHD4 confirm: ABHD4 inhibitors, retest, confirmation, biochemical, fluorescence polarization, mouse; shares compounds with ABHD4 inh; inhibition, % at 8.92 µM; purified mABHD4, FP-Rh probe fluorescence polarization; 1,800 compounds, 55% hits; AID 720658, 2013;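 active means mean inhibition across replicates above the hit cutoff set in the primary screen, cut at about 30% in these data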;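 further: 0% = wild-type ABHD4 with DMSO and 100% = catalytically dead S159A mutant with DMSO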
* hit, by the source's call; / = no result shown. Sampled rows, rich in hits. Any-hit rate of the full collection: about 1.8%.

SMILES | SIAE inh | PME-1 inh | TCR-CD3 inh | ABHD4 inh | Fam108B inh | HTRA1 inhibitor | ABHD4 confirm
Cc1c(N2C(=O)/C(=C3/C(=O)N(C)c4ccccc43)SC2=S)c(=O)n(-c2ccccc2)n1C | 3 | 5 | 8 | 5 | -3 | -3 | /
O=[N+]([O-])c1cccc(-c2nc(-c3ccccc3)c(-c3cccs3)[nH]2)c1 | 14 | 2 | 0 | 10 | -2 | -5 | /
C(=N\Nc1nc2ccccc2s1)/c1ccccn1 | 1 | 13 | -2 | 37* | 4 | / | 40*
CCc1nc2ccc(C(=O)N3CCN(C(=O)c4ccco4)CC3)cn2c1N(C)Cc1nccn1C | -5 | / | -6 | -6 | / | / | /
O=c1c(-c2ccco2)nc2ccccc2n1C(c1ccccn1)c1nc2ccccc2[nH]1 (configuration not stated) | 5 | / | -2 | 38* | / | / | 4
C=CS(=O)(=O)N(Cc1nnn(Cc2ccccc2)c1Br)[C@@H](CC(C)C)C(=O)OC | 0 | / | / | -1 | / | / | /
COc1cc(C(=O)Oc2c(OC)cc(C(=S)N3CCOCC3)cc2OC)cc(OC)c1OC | -2 | -6 | -9 | 1 | -2 | 6 | /
COc1ccc(C(=O)OCCN2CCN(C3CN(Cc4cn(Cc5cccc(C)c5)nn4)S(=O)(=O)C3)CC2)cc1OC (configuration not stated) | -1 | / | / | 4 | / | / | /
O=C(/C=C/c1ccco1)c1cccnc1 | 15 | 3 | 18 | 36* | 1 | 3 | -3
CC(=O)N1c2cc(S(=O)(=O)N3CCN(c4ccccc4F)CC3)c(Br)cc2CC1C (configuration not stated) | -5 | / | / | -6 | / | / | /
CCN(/C=N/c1sc2c(c1C#N)CCCCC2)CC | 2 | 2 | 1 | 32* | 1 | 0 | 35*
N#Cc1ccc(NC(=O)Cn2cnc(S(=O)(=O)N3CCCC3)c2)cc1 | 2 | 5 | 4 | 6 | 2 | -1 | /
C(=C\c1ccccc1)/CN1CCN(C(c2ccccc2)c2ccccc2)CC1 | 2 | 6 | 0 | 95* | 0 | -6 | 4
CCOC(=O)NC1(NCC(C)C)Oc2ccccc2O1 | 8 | 8 | 5 | 33* | -4 | 17 | 3
CC(=O)c1ccc(N2CCN(C(=O)c3ccc4c(=O)[nH]c5c(C(=O)NC6CCCC6)sc(=S)n5c4c3)CC2)cc1 | -5 | / | 7 | 34* | / | / | 27
c1cc2c(cc1C1CCCCC1)c1c3n2CCCNC3CCC1 (configuration not stated) | 10 | -6 | 4 | 36* | 6 | 26 | 57*
CN(C)CCNc1ncnc2c1ncn2[C@H]1CN(Cc2ccc3c(c2)OCO3)C[C@@H](CO)O1 | -4 | / | 4 | 34* | / | / | 15
CCC(C)COC(c1ccccc1)(c1ccccc1)C(Oc1nc(C)cc(C)n1)C(=O)O (configuration not stated) | -1 | 0 | 2 | 31* | 1 | -3 | 35*
CC(OC(=O)c1ccc(NC(=O)CC#N)cc1)C(=O)Nc1ccc2c(c1)OCCO2 (configuration not stated) | -34 | -33 | 2 | -63 | -7 | -24 | /
Cc1cc(N/N=C/c2cccc(Cl)c2)nc(NCc2ccccc2)n1 | 8 | -10 | -5 | 40* | 2 | -35 | 60*
Cc1nn(C)c2ncc(C(=O)c3ccccc3O)cc12 | 6 | 5 | -3 | 4 | -2 | -5 | /
O=C(NCCc1ccc(Cl)cc1)c1ccc2c(=O)[nH]c3c(C(=O)NCC4CCCO4)sc(=S)n3c2c1 (configuration not stated) | 7 | / | 1 | 36* | / | / | 33*
COc1cccc(NC(=S)Nc2ccc(F)cc2)c1 | 6 | 4 | 1 | -5 | 1 | 1 | /
COCCCN1C(=O)[C@H](CC(=O)NCc2cccc3ccccc23)[C@]2(C(=O)OC)CCCCC=C12 | -8 | / | / | 2 | / | / | /
COc1c(CC=C(C)C)cc(C2CC(=O)c3c(O)cc(O)cc3O2)cc1CC=C(C)C (configuration not stated) | -22 | -16 | 7 | -29 | -9 | -15 | /
